Reference: ChEMBL document CHEMBL4414600, “Discovery of a Furanopyrimidine-Based Epidermal Growth Factor Receptor Inhibitor (DBPR112) as a Clinical Candidate for the Treatment of Non-Small Cell Lung Cancer” (J Med Chem, 2019)
pIC50: −log10 of the molar value. Calls of active or inactive are those of the source. The rule behind the calls is not given here.

Tests used:
[1] = Inhibition of GST-tagged human EGFR D770GY mutant using poly(Glu, Tyr) 4:1 substrate incubated for 120 mins by kinase-Glo plus luminescent kinase assay
[2] = target: Receptor tyrosine-protein kinase erbB-2 (Homo sapiens) (UniProt P04626); test: Binding affinity to wild-type human partial length ERBB2 (K646 to V1225 residues) expressed in mammalian expression system assessed as residual binding level at 10000 nM by Kinomescan method relative to control
Summary of the method: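 KINOMEscan competition-binding profiling at a single concentration of 10,000 nM across a panel that included 395 non-mutant kinases. Binding is read out as percent of control. Kinases with less than 10% of control were counted as hits for the S(10) selectivity score, which is the number of non-mutant hits divided by the number of non-mutant kinases tested.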

[3] = target: T1, Cytoplasmic tyrosine-protein kinase BMX (Homo sapiens) (UniProt P51813); test: Binding affinity to wild-type human full length BMX (M1 to H675 residues) expressed in bacterial expression system assessed as residual binding level at 10000 nM by Kinomescan method relative to control
T1 sequence (whole entry): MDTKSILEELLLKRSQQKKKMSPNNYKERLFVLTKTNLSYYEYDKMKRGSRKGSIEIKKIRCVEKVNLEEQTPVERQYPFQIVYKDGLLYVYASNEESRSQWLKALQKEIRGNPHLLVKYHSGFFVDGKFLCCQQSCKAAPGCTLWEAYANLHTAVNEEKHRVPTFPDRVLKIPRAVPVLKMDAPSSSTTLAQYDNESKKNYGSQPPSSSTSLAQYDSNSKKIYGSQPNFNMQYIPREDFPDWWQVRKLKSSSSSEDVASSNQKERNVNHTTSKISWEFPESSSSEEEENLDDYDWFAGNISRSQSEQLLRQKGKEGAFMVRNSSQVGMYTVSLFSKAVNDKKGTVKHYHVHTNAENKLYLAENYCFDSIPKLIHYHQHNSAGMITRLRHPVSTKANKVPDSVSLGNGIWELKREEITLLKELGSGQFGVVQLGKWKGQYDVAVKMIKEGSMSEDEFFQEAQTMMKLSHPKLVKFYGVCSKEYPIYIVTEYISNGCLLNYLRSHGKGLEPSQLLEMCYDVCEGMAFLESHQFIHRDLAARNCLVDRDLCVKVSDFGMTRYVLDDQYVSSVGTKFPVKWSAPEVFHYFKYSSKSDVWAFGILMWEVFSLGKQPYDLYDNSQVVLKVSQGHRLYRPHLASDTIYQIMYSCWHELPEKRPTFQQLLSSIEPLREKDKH
Summary of the method: (§1)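 KINOMEScan competition binding panel run at 10,000 nM compound, with results expressed as percent of control binding. S(10) is the fraction of non-mutant kinases below 10% of control, out of 395 tested.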

[4] = target: T2, Tyrosine-protein kinase Tec (Homo sapiens) (UniProt P42680); test: Binding affinity to wild-type human partial length TEC (L341 to D620 residues) expressed in bacterial expression system assessed as residual binding level at 10000 nM by Kinomescan method relative to control; summary of the method: as §1
T2 sequence (whole entry): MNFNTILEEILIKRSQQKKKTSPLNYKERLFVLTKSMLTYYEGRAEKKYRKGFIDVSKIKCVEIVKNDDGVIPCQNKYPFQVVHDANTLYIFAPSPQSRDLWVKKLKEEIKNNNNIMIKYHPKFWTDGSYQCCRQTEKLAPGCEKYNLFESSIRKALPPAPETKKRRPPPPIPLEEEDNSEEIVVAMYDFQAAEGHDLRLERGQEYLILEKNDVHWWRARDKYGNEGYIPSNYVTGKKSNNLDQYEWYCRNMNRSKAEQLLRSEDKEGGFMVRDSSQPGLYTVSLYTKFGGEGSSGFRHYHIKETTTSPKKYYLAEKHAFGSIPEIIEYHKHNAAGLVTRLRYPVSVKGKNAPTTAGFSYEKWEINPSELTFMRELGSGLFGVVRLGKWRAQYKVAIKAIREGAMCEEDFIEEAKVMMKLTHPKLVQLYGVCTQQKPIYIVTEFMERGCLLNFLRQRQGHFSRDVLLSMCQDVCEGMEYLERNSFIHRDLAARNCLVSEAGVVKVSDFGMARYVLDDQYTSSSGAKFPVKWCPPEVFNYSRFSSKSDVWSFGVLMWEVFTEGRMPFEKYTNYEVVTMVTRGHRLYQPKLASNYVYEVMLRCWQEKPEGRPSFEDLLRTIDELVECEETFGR

[5] = target: STE20-like serine/threonine-protein kinase (Homo sapiens) (UniProt Q9H2G2); test: Binding affinity to wild-type human partial length SLK (S14 to A307 residues) expressed in bacterial expression system assessed as residual binding level at 10000 nM by Kinomescan method relative to control; summary of the method: as §1
[6] = system: HCC827; test: Antitumor activity against human HCC827 cells xenografted in athymic NU-Fox1nu nude mouse assessed as inhibition of tumor growth at 20 to 50 mg/kg, po dosed via gavage for 5 days/week for 2 consecutive weeks; type: functional, organism-based
Summary of the method: (§2)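 Male athymic NU-Fox1nu nude mice, 6–8 weeks old, were inoculated subcutaneously at the left flank with 5x10^6 HCC827 (exon 19 Del E746_A750) cells. Oral gavage began at a mean tumor size of about 500 mm³, in 1% methylcellulose/0.5% Tween 80/98.5% water, once daily on days 1-5 and 8-12. Tumor volume (V = 0.5 a × b², caliper) and body weight were tracked.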

[7] = Toxicity in athymic NU-Fox1nu nude mouse xenografted with human HCC827 cells assessed as induction of adverse effects at 20 to 50 mg/kg, po dosed via gavage for 5 days/week for 2 consecutive weeks; type: organism-based; settings: in vivo, 120 h; summary of the method: as §2
[8] = system: NCI-H1975; test: Antitumor activity against human NCI-H1975 cells xenografted in nude BALB/c mouse assessed as inhibition of tumor growth at 50 mg/kg, po QD for 15 days relative to control; type: functional
Summary of the method: (§3)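 H1975 cells were grown in RPMI1640 with 10% heat-inactivated FBS at 37 °C, 5% CO2, and passaged by trypsin-EDTA. 5x10^6 cells in 0.1 ml PBS were injected subcutaneously at the right flank of BALB/c nude mice. Oral QD dosing for 15 days began at a mean tumor size of 147 mm³, n = 5 per group.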

[9] = Toxicity in nude BALB/c mouse xenografted with human NCI-H1975 cells assessed as induction of body weight loss at 50 mg/kg, po QD for 15 days relative to control; type: organism-based; settings: in vivo, 360 h; summary of the method: as §3
[10] = Cmax in rat at 23.6 mg/kg, po; type: ADME, organism-based; set-up: dose 23.6 mg/kg, route oral; settings: in vivo
Summary of the method: (§4)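 Rat pharmacokinetics: single IV injection at 5 mg/kg or oral dosing at 20 mg/kg (23.6 mg/kg oral for one compound). Plasma parameters t1/2, CL, Vss, AUC(0-inf), Cmax, Tmax and oral bioavailability F were derived from the concentration–time profiles.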

[11] = Tmax in rat at 23.6 mg/kg, po; type: ADME, organism-based; settings: in vivo; summary of the method: as §4
[12] = Oral bioavailability in rat at 23.6 mg/kg; type: ADME, organism-based; settings: in vivo; summary of the method: as §4
[13] = system: NCI-H1975; settings: Homo sapiens, at 312.5 to 20000 nM
[14] = in vivo; settings: rat, po, 23.6 mg/kg

STE20-like serine/threonine-protein kinase (Homo sapiens), sequence (Q9H2G2 whole entry, looked up, the tested form may be a part): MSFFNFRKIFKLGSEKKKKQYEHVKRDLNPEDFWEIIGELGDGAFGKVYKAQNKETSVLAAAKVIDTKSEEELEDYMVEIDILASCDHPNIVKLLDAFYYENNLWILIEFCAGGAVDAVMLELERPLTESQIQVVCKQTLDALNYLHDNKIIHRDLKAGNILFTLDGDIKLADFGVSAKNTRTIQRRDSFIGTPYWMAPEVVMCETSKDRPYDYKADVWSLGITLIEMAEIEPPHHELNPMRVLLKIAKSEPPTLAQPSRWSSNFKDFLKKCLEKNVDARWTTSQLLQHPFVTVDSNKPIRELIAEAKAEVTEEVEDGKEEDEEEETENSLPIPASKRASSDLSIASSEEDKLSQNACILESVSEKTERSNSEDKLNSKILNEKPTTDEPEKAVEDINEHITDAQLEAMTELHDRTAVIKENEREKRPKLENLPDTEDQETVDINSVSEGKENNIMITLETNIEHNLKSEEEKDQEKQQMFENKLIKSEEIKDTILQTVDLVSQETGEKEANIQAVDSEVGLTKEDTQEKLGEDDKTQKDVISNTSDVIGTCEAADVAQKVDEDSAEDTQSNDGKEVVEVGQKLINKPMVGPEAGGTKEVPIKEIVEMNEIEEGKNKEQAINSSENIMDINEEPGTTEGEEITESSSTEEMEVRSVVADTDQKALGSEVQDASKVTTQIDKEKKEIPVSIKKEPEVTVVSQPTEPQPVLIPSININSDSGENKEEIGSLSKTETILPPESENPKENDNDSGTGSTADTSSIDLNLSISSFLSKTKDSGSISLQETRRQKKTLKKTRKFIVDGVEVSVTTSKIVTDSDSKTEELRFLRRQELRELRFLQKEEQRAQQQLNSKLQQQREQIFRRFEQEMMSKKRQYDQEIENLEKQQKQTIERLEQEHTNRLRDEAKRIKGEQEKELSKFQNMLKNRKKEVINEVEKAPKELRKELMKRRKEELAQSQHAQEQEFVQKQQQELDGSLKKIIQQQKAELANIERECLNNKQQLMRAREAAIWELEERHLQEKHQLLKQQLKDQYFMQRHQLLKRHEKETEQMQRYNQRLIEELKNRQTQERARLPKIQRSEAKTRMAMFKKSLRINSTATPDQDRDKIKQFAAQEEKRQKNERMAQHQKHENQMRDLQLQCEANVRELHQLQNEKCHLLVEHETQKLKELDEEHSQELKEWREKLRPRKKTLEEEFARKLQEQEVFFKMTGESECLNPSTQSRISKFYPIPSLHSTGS
Receptor tyrosine-protein kinase erbB-2 (Homo sapiens), sequence (P04626 whole entry, the tested form may be a part): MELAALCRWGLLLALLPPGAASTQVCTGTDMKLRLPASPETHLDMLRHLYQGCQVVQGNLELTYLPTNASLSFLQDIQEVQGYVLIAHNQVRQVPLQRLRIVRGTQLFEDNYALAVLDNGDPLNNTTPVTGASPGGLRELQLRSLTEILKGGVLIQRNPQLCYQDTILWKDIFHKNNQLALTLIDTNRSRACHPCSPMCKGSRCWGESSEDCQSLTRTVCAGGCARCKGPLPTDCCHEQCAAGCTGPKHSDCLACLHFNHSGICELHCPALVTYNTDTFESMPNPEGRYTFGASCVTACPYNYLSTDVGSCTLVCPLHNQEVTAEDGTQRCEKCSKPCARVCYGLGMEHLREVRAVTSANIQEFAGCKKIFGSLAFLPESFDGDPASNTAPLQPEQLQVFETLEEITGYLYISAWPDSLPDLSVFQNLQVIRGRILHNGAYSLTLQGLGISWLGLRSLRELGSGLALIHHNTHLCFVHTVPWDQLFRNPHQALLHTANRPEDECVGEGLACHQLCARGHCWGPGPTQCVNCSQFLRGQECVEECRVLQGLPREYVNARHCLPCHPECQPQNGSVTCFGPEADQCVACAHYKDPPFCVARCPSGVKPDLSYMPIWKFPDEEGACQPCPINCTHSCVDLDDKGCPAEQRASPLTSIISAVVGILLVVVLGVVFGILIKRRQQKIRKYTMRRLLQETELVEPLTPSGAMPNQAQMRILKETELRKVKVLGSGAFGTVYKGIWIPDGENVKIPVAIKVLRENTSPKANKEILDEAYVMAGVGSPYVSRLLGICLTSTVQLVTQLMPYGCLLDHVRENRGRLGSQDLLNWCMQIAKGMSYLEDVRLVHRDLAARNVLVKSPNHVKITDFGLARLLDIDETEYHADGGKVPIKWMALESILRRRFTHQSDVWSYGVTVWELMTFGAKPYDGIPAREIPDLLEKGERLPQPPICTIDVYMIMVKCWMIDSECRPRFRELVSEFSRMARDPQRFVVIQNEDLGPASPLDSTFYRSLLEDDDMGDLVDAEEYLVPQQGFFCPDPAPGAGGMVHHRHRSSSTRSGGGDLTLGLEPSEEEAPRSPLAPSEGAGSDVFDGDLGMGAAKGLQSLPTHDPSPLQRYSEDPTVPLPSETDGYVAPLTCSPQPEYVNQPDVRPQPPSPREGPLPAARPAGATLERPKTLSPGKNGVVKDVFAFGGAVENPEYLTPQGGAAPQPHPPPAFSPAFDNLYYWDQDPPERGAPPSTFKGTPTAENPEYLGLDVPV

Compound `CN(C)C/C=C/C(=O)Nc1cccc(-c2c(-c3ccccc3)oc3ncnc(N[C@H](CO)c4ccccc4)c23)c1` has a pIC50 [1] of 10.48, an Activity [2] of 0% and an Activity [3] of 4.8%. The Activity [4] was 5.6%, the Activity [5] was < 10% and the TGI [6] was “Active”. The Activity [7] was “Non-Toxic”, the TGI [8] was 34% and the Activity [9] was “Non-Toxic”. It also gave a Cmax [10] of 508 ng/mL, a Tmax [11] of 3.3 h and a bioavailability [12] of 41.5%. For the same compound, the inhibition [13] was “Dose-dependent effect” and the AUC(0-inf) [14] was 2980 ng·h/mL.
